In ChEMBL document CHEMBL1123335, “Synthesis and class III antiarrhythmic activity of (phenylbut-2-enyl)ammonium salts. Effect of conformation on activity” (J Med Chem, 1986):
Several values for one entry are separate records, joined by “and”; a condition that tells them apart may be missing. Equal values may be shown once.

Tests used:
[1] = species on record: Canis familiaris; assay: Compound was evaluated for intracellular electrophysiology in canine Purkinje fiber measured as maximum prolongation of APD95 observed at a dose range of 100 uM; assay type: functional, Canis lupus familiaris
In short: (§1)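 Canine Purkinje fibers superfused at 37 ± 0.5 °C, pH 7.35–7.40 (95:5 O2/CO2), paced at 1.0 Hz (2-ms pulses, 2× diastolic threshold). Fibers stabilized up to 1 h. Intracellular microelectrode (3 M KCl) recording of APD95, 30 min exposure per concentration across 10^-8–10^-4 M. Value is concentration giving 20% APD95 prolongation, or maximum prolongation with its concentration.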

[2] = species on record: Canis familiaris; assay: Intracellular electrophysiology in canine Purkinje fiber measured as concentration that caused 20% prolongation of action potential duration (APD95); assay type: functional, Canis lupus familiaris; in short: as §1
[3] = tested on: Canis familiaris; assay: Compound was evaluated for intraduodenal bioavailability in anesthetized dogs measured as mean blood pressure at a dose of 10/30 range; 2/16; assay type: ADME, organism-based, Canis lupus familiaris, Artery; settings: dog, in vivo
In short: (§2)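 Pentobarbital-anesthetized (30 mg/kg i.v.) dogs, 8–20 kg, either sex. Compound given intraduodenally as a 0.5% tragacanth suspension, usually as two doses, the second cumulative. HR, BP, FRP and conduction were measured at 15, 30 and 45 min postdose. Mean BP reported as % change from control, low dose/high dose, for each animal.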

[4] = species on record: Canis familiaris; assay: Compound was evaluated for intracellular electrophysiology in canine potential (Vmax) at a dose range of 100 uM; assay type: functional; settings: Canis lupus familiaris
In short: (§3)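 Canine Purkinje fibers at 37 ± 0.5 °C, gassed 95:5 O2/CO2 (pH 7.35–7.40), stimulated at 1.0 Hz. Maximum upstroke velocity (Vmax) recorded by glass microelectrode after up to 1 h stabilization. Compounds tested at 10^-8–10^-4 M with 30 min exposure per concentration. Reported as maximum observed effect on Vmax and the concentration at which it occurred.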

[5] = tested on: Canis familiaris; assay: In vivo antiarrhythmic efficacy in anesthetized dogs; 2/2
[6] = tested on: Canis familiaris; assay: In vivo antiarrhythmic efficacy in anesthetized dogs
[7] = species on record: Canis familiaris; assay: Intracellular electrophysiology in canine Purkinje fiber measured as maximum prolongation of APD95 observed at a dose of 10 uM; assay type: functional, Canis lupus familiaris; in short: as §1
[8] = tested on: Canis familiaris; assay: Compound was evaluated for intraduodenal bioavailability in anesthetized dogs measured as mean blood pressure at a dose of 10/60 range; 13/23; assay type: ADME, organism-based, Canis lupus familiaris, Artery; settings: dog, in vivo; in short: as §2
[9] = species on record: Canis familiaris; assay: Intracellular electrophysiology in canine potential (Vmax) at a dose range.; assay type: functional; settings: Canis lupus familiaris; in short: as §3
[10] = species on record: Canis familiaris; assay: Compound was evaluated for intracellular electrophysiology in canine Purkinje fiber measured as maximum prolongation of APD95 observed at 10 uM; assay type: functional, Canis lupus familiaris; in short: as §1
[11] = species on record: Canis familiaris; assay: Compound was evaluated for intracellular electrophysiology in canine potential (Vmax) at 10 uM; assay type: functional; settings: Canis lupus familiaris; in short: as §3
[12] = tested on: Canis familiaris; assay: Compound was evaluated for intraduodenal bioavailability in anesthetized dogs measured as mean blood pressure at a dose of 10/30 range; 10/31; assay type: ADME, organism-based, Canis lupus familiaris, Artery; settings: dog, in vivo; in short: as §2
[13] = species on record: Canis familiaris; assay: Compound was evaluated for intracellular electrophysiology in canine uM; assay type: functional; settings: Canis lupus familiaris; in short: as §3
[14] = species on record: Canis familiaris; assay: Compound was evaluated for intracellular electrophysiology in canine Purkinje fiber measured as concentration that caused 20% prolongation of action potential duration (APD95) at a dose range of 0.01-1 uM; assay type: functional, Canis lupus familiaris; in short: as §1
[15] = tested on: Canis familiaris; assay: Compound was evaluated for intraduodenal bioavailability in anesthetized dogs measured as mean blood pressure at a dose of 10/30 range; 8/8; assay type: ADME, organism-based, Canis lupus familiaris, Artery; settings: dog, in vivo; in short: as §2
[16] = species on record: Canis familiaris; assay: Compound was evaluated for intracellular electrophysiology in canine Purkinje fiber measured as concentration that caused 20% prolongation of action potential duration (APD95) at a dose range of 0.01-10 uM; NR=Not reached; assay type: functional; settings: Canis lupus familiaris; in short: as §1
[17] = tested on: Canis familiaris; assay: Compound was evaluated for intraduodenal bioavailability in anesthetized dogs measured as mean blood pressure at a dose of 10/30 range; 6/2; assay type: ADME, organism-based, Canis lupus familiaris, Artery; settings: dog, in vivo; in short: as §2
[18] = species on record: Canis familiaris; assay: Compound was evaluated for intracellular electrophysiology in canine Purkinje fiber measured as maximum prolongation of APD95 observed at a dose of 1 uM; assay type: functional, Canis lupus familiaris; in short: as §1
[19] = species on record: Canis familiaris; assay: Compound was evaluated for intracellular electrophysiology in canine potential (Vmax) at a dose of 100 uM; assay type: functional; settings: Canis lupus familiaris; in short: as §3
[20] = species on record: Canis familiaris; assay: Compound was evaluated for intracellular electrophysiology in canine potential (Vmax) at a dose of 1 uM; assay type: functional, Canis lupus familiaris; settings: at 1 µM
[21] = species on record: Canis familiaris; assay: Compound was evaluated for intracellular electrophysiology in canine potential (Vmax) at a dose range of 0.01-10 uM; assay type: functional; settings: Canis lupus familiaris; at 0.01 to 10 µM
In short: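 Isolated cardiac fibres superfused with bicarbonate/glucose salt solution gassed 95:5 O2/CO2 (pH 7.35–7.40), 37 ± 0.5 °C. Bipolar stimulation at 1.0 Hz with 2-ms square pulses at twice diastolic threshold. Intracellular recording with 3 M KCl glass microelectrodes after up to 1 h stabilization. Each concentration (10^-8–10^-4 M) applied for 30 min. Value is the maximum Vmax effect and the concentration at which it occurred, per study.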

[22] = species on record: Canis familiaris; assay: Compound was evaluated for intracellular electrophysiology in canine potential (Vmax) at a dose of 10 uM; assay type: functional, Canis lupus familiaris; in short: as §3
[23] = tested on: Canis familiaris; assay: In vivo antiarrhythmic efficacy in anesthetized dogs; Inactive at 3 mg/kg
[24] = tested on: Canis familiaris; assay: In vivo antiarrhythmic efficacy in anesthetized dogs; 2/3
[25] = tested on: Canis familiaris; assay: Compound was evaluated for intraduodenal bioavailability in anesthetized dogs measured as mean blood pressure at a dose of 10/30 range; 19/3; assay type: ADME, organism-based, Canis lupus familiaris, Artery; settings: dog, in vivo; in short: as §2
[26] = species on record: Canis familiaris; assay: Compound was evaluated for intracellular electrophysiology in canine Purkinje fiber measured as concentration that caused 20% prolongation of action potential duration (APD95) at a dose range of 0.01-100 uM; assay type: functional, Canis lupus familiaris; in short: as §1
[27] = species on record: Canis familiaris; assay: Concentration at which maximum observed effect on the action potential (Vmax) at a dose range of 0.1-100 uM occurred; 2/2; assay type: functional, Canis lupus familiaris
[28] = species on record: Canis familiaris; assay: Compound was evaluated for intracellular electrophysiology in canine Purkinje fiber measured as concentration that caused 20% prolongation of action potential duration (APD95) at a dose range of 0.1-100 uM; assay type: functional, Canis lupus familiaris; in short: as §1
[29] = species on record: Canis familiaris; assay: Compound was evaluated for intracellular electrophysiology in canine Purkinje fiber measured as maximum prolongation of APD95 observed at 1 uM; assay type: functional, Canis lupus familiaris; in short: as §1
[30] = tested on: Canis familiaris; assay: Compound was evaluated for intraduodenal bioavailability in anesthetized dogs measured as mean blood pressure at a dose of 3 range; assay type: ADME, organism-based, Canis lupus familiaris, Artery; settings: dog, in vivo, other; in short: as §2
[31] = species on record: Canis familiaris; assay: Compound was evaluated for intracellular electrophysiology in canine Purkinje fiber measured as concentration that caused 20% prolongation of action potential duration (APD95) at a dose range of 0.1-10 uM; assay type: functional, Canis lupus familiaris; in short: as §1
[32] = species on record: Canis familiaris; assay: Compound was evaluated for intracellular electrophysiology in canine potential (Vmax) at 100 uM; assay type: functional; settings: Canis lupus familiaris; in short: as §3
[33] = tested on: Canis familiaris; assay: Compound was evaluated for intraduodenal bioavailability in anesthetized dogs measured as mean blood pressure at a dose of 10/30 range; 8/49; assay type: ADME, organism-based, Canis lupus familiaris, Artery; settings: dog, in vivo; in short: as §2

CCN(CC)C/C(C)=C(/C)Cc1ccc([N-]S(C)(=O)=O)cc1.[Na+]
APD95 [1]: 78%
C20 [2]: 2.2 µM
Bioavailabiility [3]: 2%
Vmax [4]: -13%

CCCCCCC[N+](CC)(CC)C/C=C\Cc1ccc(Cl)cc1.O=P([O-])(O)O
Efficacy [5]: 2
Effective dose [6]: 0.3 mg/kg
APD95 [7]: 28% and 29% and 23%

CCCCCCC[N+](CC)(CC)C/C=C\Cc1cccc(Cl)c1Cl.Cc1ccc(S(=O)(=O)[O-])cc1
C20 [2]: 2 µM
Bioavailabiility [8]: 13%
APD95 [7]: 35%
Vmax [9]: Minimal

CCN(CC)C/C=C\Cc1ccc([N+](=O)[O-])cc1.Cl
APD95 [10]: 25%
Vmax [11]: -13%
C20 [2]: 0.9 µM
Bioavailabiility [12]: 10%

CC[N+](CC)(CC)CC#CCc1ccc(Cl)cc1.[I-]
C20 [2]: 0.3 µM
APD95 [7]: 53%
Vmax [13]: -6%

CCCCCCC[N+](CC)(CC)C/C=C\Cc1ccc(Cl)cc1.Cc1ccc(S(=O)(=O)[O-])cc1
APD95 [7]: 42% and 47% and 23%

CCCCCCC[N+](CC)(CC)C/C=C\Cc1ccccc1Cl.[Cl-]
C20 [14]: <0.1 µM
Bioavailabiility [15]: 8%
Efficacy [5]: 2
C20 [16]: Not reached
APD95 [7]: 16%
Vmax [9]: Minimal
Bioavailabiility [17]: 6%
APD95 [18]: 72%

CCN(CC)CC#CCc1ccc(Cl)cc1.Cl
Vmax [19]: -34%
C20 [16]: Not reached
APD95 [7]: -6%

CCCCCCC[N+](CC)(CC)CCCCc1ccc(Cl)cc1.O=P([O-])(O)O [CLOFILIUM PHOSPHATE]
APD95 [20]: 25% and 29%
Vmax [21]: -21%
APD95 [22]: 78% and 27%
Effective dose [23]: 0.5 mg/kg
C20 [2]: 2 µM
Effective dose [6]: 0.1 mg/kg
APD95 [7]: 29% and 46%
Efficacy [24]: 2

CCN(CC)C/C(C)=C(/C)Cc1ccc([N+](=O)[O-])cc1.Cl
APD95 [10]: 66% and 55%
Bioavailabiility [25]: 19%
C20 [26]: 0.05 µM
Efficacy [27]: 2
C20 [28]: <0.1 µM
Effective dose [6]: 0.1 mg/kg and 0.3 mg/kg
Max APD95 [29]: 27%
Bioavailabiility [30]: 9%
C20 [31]: 0.4 µM
Vmax [32]: -28% and -52%

CCCCCCC[N+](CC)(CC)C/C=C/Cc1ccc(Cl)cc1.Cc1ccc(S(=O)(=O)[O-])cc1
C20 [2]: <1 µM and 1.9 µM and 1.4 µM

C[N+](C)(C)C/C=C\Cc1ccc(Cl)cc1.[Cl-]
Bioavailabiility [33]: 8%
C20 [2]: 0.3 µM
APD95 [7]: 43%
Vmax [9]: Minimal

CCCCCCC[N+](CC)(CC)C/C=C\Cc1ccc(Br)cc1.O=P([O-])(O)O
C20 [2]: 5.7 µM
Efficacy [5]: 2
Effective dose [6]: 1 mg/kg and 3 mg/kg
Vmax [9]: Minimal
